Assay outcomes from PubChem BioAssay.
Only some compounds are listed: those with a hit (about 1.3% of all), similar ones and a draw of the others.
S100A4 MyoIIA = inhibitors of human S100A4 binding to myosin IIA peptide; P26447; S100A4/TAMRA-MyoIIA peptide fluorescence polarization; inhibition, % at 10.7 µM; actives 0.14% (n = 360,000); AID 652163;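 active = mean inhibition of at least 70% across replicates, with every replicate also reaching that level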
Target sequence (P26447 whole entry, looked up): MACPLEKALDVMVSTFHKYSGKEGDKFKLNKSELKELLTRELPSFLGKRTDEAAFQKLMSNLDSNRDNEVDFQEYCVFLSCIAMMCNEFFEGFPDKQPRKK
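Test system – S100A4 monomer (human) · Compound – single-point compound testing · Schedule – 5 min incubation before reading · Probe or stimulus – TAMRA-labelled myosin IIA heavy-chain peptide probe, 5 nM · Benchmarks – neutral control DMSO, positive control TFP · Medium – Calcium-containing HEPES buffer, pH 7.2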
Casp6 inh = caspase-6 (human) enzyme inhibition. purified caspase-6, Z-VEID-R110 cleavage fluorescence. inhibition, % at 12.5 µM. actives 0.53% (n = 350,000);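 active = mean inhibition across replicates at least about 35%, with every replicate also reaching that limit, limit read from the data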
XiGFP reactiv = activators of X-chromosome reactivation in mouse fibroblasts; activation, % at 7.58 µM; actives 0.055% (n = 360,000); XiGFP mouse fibroblasts, % GFP-positive cells imaging, 3 d; cells co-treated with 5-aza-dC sensitizer; scaled so ellipticine positive control = 100%;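 active = mean normalized replicate activation at least 10% and every replicate at or above 10%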
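Material: XiGFP fibroblasts, SV40-immortalized; Buffer or medium: DMEM containing 5-aza-dC; Compound dosing: single point; Times: 3 days compound exposure.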
AF4-AF9 inh = blocks AF4 peptide binding to human AF9. P42568. AlphaScreen, biotin-AF4 peptide binding to FLAG-AF9. inhibition, % at 10 µM. actives 0.47% (n = 350,000). AID 651704;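 active = every replicate reaching a set inhibition limit, whatever the replicate mean, cut at about 25% in these data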
Target sequence (P42568 whole entry, looked up): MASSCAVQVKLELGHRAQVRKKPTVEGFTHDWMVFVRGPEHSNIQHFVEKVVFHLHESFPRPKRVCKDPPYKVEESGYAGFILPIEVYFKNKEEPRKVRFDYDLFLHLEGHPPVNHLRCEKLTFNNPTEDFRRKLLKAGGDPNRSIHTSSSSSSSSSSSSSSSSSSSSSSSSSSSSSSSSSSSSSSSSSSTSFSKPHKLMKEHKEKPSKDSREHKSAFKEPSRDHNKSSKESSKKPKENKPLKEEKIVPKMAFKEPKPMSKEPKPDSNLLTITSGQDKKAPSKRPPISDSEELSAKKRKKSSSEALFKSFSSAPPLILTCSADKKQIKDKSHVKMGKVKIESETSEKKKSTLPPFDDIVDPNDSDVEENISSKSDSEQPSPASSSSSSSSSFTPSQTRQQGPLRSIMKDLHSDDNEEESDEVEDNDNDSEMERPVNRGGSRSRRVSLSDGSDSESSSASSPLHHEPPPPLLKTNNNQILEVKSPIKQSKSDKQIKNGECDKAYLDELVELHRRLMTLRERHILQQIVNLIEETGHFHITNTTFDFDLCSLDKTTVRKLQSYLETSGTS
RAD54 inh = RAD54 (human) branch migration inhibition. Q92698. RAD54 Holliday junction branch migration, FAM/BHQ fluorescence. inhibition, % at 10.4 µM. actives 0.14% (n = 360,000);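 active = mean normalized replicate activity at least 40 and at least half of replicates scoring 40 or more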;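 note: inhibitors cause a drop in the FAM fluorescence signal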
RAD52 anneal inh = RAD52 (human) annealing inhibition. P43351. inhibition, % at 18.7 µM. recombinant RAD52 DNA annealing, FRET fluorescence. actives 0.46% (n = 360,000);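 active = every replicate showing at least 50% inhibition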
Of the large screens only hits and unclear results are named; the others gave an inactive call.

C[C@@H]1CN([C@@H](C)CO)C(=O)c2cc(C#CCc3ccccc3)cnc2O[C@@H]1CN(C)CC1CC1	S100A4 MyoIIA 121 (no result: RAD54 inh)
Nc1ccc(C(=O)Nc2ccc3c(O)cc(S(=O)(=O)O)cc3c2)cc1	Casp6 inh 84
CC(C)NC(=O)N(C)C[C@H]1Oc2ccc(NS(=O)(=O)c3ccc(F)cc3)cc2CC(=O)N([C@H](C)CO)C[C@H]1C	none
O=C(NCC[C@@H]1CC[C@H](NS(=O)(=O)Cc2ccccc2)[C@@H](CO)O1)C1CCC1	none (no result: S100A4 MyoIIA, Casp6 inh, RAD54 inh, RAD52 anneal inh)
Cc1ccc(C(=O)NNC(=O)CSc2nnc(CNc3ccc(F)cc3)n2C)cc1	none (no result: RAD54 inh)
CN(C)CC#Cc1ccc([C@@H]2[C@@H](CO)N3CCCCN(C(=O)Nc4ccccc4F)C[C@H]23)cc1	RAD52 anneal inh 54
COc1ccc(NC(=O)N[C@@H]2C=C[C@@H](CC(=O)NC3CCCCC3)O[C@@H]2CO)cc1	none
O=C(CSc1nc2ccccc2o1)N/N=C/c1ccc(O)c(O)c1	Casp6 inh 63
Cc1ccccc1-c1ccc([C@H]2[C@@H](CO)N3C(=O)CN(C(=O)c4ccccc4)C[C@@H]23)cc1	none (no result: RAD54 inh)
O=S(=O)(Nc1c(S(=O)(=O)c2ccccc2)c2nc3ccccc3nc2n1C1CCCCC1)c1ccccc1	Casp6 inh 41
Cc1csc(NC(=O)CSc2sc3c(O)cc(=O)[nH]c3c2C#N)n1	Casp6 inh 79.2
O=C(C1CCC(CNc2c(N3CCOCC3)c(=O)c2=O)CC1)N1CCN(c2ccccc2)CC1 (stereo not given)	AF4-AF9 inh 40
CCCCC(NC(=O)Cc1c(C)c2cc3c(-c4ccccc4)coc3c(C)c2oc1=O)C(=O)O (stereo not given)	Casp6 inh 60
N#Cc1cccc(-c2ccc(C3[C@H]4CNC[C@@H]3N4Cc3cc(-c4ccccc4)on3)cc2)c1 (stereo not given in full)	RAD52 anneal inh 62.9 (no result: RAD54 inh)
C[C@@H]1CCCCO[C@H](CN(C)Cc2ccccc2)[C@@H](C)CN([C@@H](C)CO)C(=O)c2cc(NC(=O)Nc3ccc4c(c3)OCO4)ccc2O1	AF4-AF9 inh 37.0
COc1cccc(C2=Nc3cccc4cccc(c34)N2)c1	AF4-AF9 inh 33
COc1ccccc1NC(=O)N1CCCCN2[C@H](C1)[C@@H](c1ccc(C#CC3CC3)cc1)[C@@H]2CO	S100A4 MyoIIA 81.2 (no result: XiGFP reactiv, RAD54 inh)
O=C(Nc1ccc(F)cc1)N1CC(=O)N2[C@H](CO)[C@@H](c3ccc(C#CC4CC4)cc3)[C@@H]2C1	none (no result: RAD54 inh)
C[C@@H]1CCCCO[C@@H](CN(C)CC2CC2)[C@H](C)CN([C@@H](C)CO)C(=O)c2cc(NC(=O)Nc3ccc4c(c3)OCO4)ccc2O1	AF4-AF9 inh inconclusive
COc1ccc2c(c1)c(=O)oc1c(C)c(OCc3cc(C(=O)O)oc3C)ccc12	Casp6 inh 50.7
CCN1CCc2nc(NC(=O)c3ccccc3)sc2C1	none (no result: S100A4 MyoIIA, Casp6 inh, XiGFP reactiv, AF4-AF9 inh, RAD52 anneal inh)
COC(=O)C1=COC(OC2OC(CO)C(O)C(O)C2O)C2C(C)CC(=O)C12 (stereo not given)	Casp6 inh 35 (no result: XiGFP reactiv)
C[C@@H]1CN([C@@H](C)CO)C(=O)c2cc(NC(=O)Nc3ccc4c(c3)OCO4)ccc2O[C@@H](C)CCCCO[C@H]1CN(C)Cc1ccccc1	none
Nc1ccc(NC(=O)c2ccc(C(=O)Nc3ccc(N)cc3)cc2)cc1	none
Cc1cc(N2CCN(C)CC2)nc2ccc(NC(=O)c3ccc4c(c3)OCO4)cc12	none (no result: S100A4 MyoIIA, Casp6 inh, XiGFP reactiv, AF4-AF9 inh, RAD52 anneal inh)
CCc1nnc(NC(=O)CSc2nc3[nH]c(=O)cc(O)c3s2)s1	none
O=C(NCCCN1CCOCC1)NC1CCCCC1	none (no result: S100A4 MyoIIA, Casp6 inh, XiGFP reactiv, AF4-AF9 inh, RAD52 anneal inh)
C[C@@H]1CCCCO[C@H](CN(C)C(=O)Nc2ccc(C(F)(F)F)cc2)[C@H](C)CN([C@H](C)CO)C(=O)c2cc(N(C)C)ccc2O1	none
O=C(O)c1ccc(-c2ccc(/C=c3/sc4nc5ccccc5n4c3=O)o2)cc1Cl	Casp6 inh 58 (no result: RAD54 inh)
CC(=NNC(=S)Nc1cccc(C)c1)c1ccccn1	none (no result: Casp6 inh, RAD54 inh)
Cc1cccc(NC(=O)Nc2ccc3c(c2)C(=O)N(C)[C@H]2CC[C@@H](CC(=O)NCc4ccccc4Cl)O[C@@H]2CO3)c1	none
COc1cc(CC2COC(c3ccc(O)c(OC)c3)C2COC(C)=O)ccc1O (stereo not given)	Casp6 inh 57.6 (no result: XiGFP reactiv)
CN(C)c1ccc(C2C3CCCc4ccccc4C3=NN2C)cc1 (stereo not given)	AF4-AF9 inh 30 (no result: RAD54 inh)
C[C@H]1CN([C@@H](C)CO)C(=O)c2cc(N(C)C)ccc2O[C@@H]1CN(C)C(=O)Nc1ccccc1	none (no result: S100A4 MyoIIA, Casp6 inh, AF4-AF9 inh, RAD54 inh, RAD52 anneal inh)
CCC(=O)N(CC)C[C@H]1[C@H](c2ccc(-c3cccnc3)cc2)[C@@H](CO)N1C(C)=O	none
COc1cc(-c2nnc(COC(=O)c3ccc(C)o3)o2)cc(OC)c1OC	Casp6 inh 35
CC(=O)OCC1=C(C(=O)O)N2C(=O)C(NC(=O)c3ccc(COc4cccc(Cl)c4Cl)o3)C2SC1 (stereo not given)	Casp6 inh 55.1
COc1cc(C(CCN2CCOCC2)c2c(OC)cc(OC)c3c2OC(=O)CC3c2ccc(N(C)C)cc2)cc(OC)c1OC (stereo not given)	AF4-AF9 inh 49
COc1ccc(NC(=O)Nc2ccc3c(c2)C(=O)N([C@@H](C)CO)C[C@@H](C)[C@H](CN(C)Cc2ccc(C(=O)O)cc2)OCCCC[C@@H](C)O3)cc1	none
C[C@@H]1CCCCO[C@H](CN(C)CC2CC2)[C@H](C)CN([C@@H](C)CO)C(=O)c2cc(NC(=O)Nc3ccc4c(c3)OCO4)ccc2O1	AF4-AF9 inh 34.4, RAD52 anneal inh 54.9
C=CCn1c(NS(=O)(=O)c2ccccc2)c(S(=O)(=O)c2ccc(C)cc2)c2nc3ccccc3nc21	none
C[C@@H]1CN([C@@H](C)CO)C(=O)Cc2cc(NS(=O)(=O)c3cccs3)ccc2O[C@H]1CN(C)Cc1ccc(Cl)c(Cl)c1	RAD52 anneal inh 51
Nc1cccc2c1C(=O)N(Cc1cccc(Cl)c1)C2=O	none (no result: RAD54 inh)
O=c1[nH]c(=S)[nH]c2c1C(c1ccc(Br)cc1)c1c([nH]c(=S)[nH]c1=O)O2	Casp6 inh 95.6, RAD54 inh 55.6
O=C1O[C@@H](c2ccccc2)[C@@H](c2ccccc2)N2[C@@H](c3ccc(O)cc3)[C@]3(C(=O)Nc4ccccc43)[C@@H](C(=O)N3CCCCCCC3)[C@H]12	RAD52 anneal inh 57.5 (no result: XiGFP reactiv)
COc1ccccc1S(=O)(=O)N[C@H]1CC[C@@H](CCNC(=O)C2CCC2)O[C@@H]1CO	none
Cc1cc(N/N=C/c2ccccc2)nc(NCc2ccccc2)n1	none
CN(C)/C=C1\C=C2C(=O)c3ccccc3N2C1=O	S100A4 MyoIIA 76, XiGFP reactiv inconclusive (no result: RAD54 inh)
Cn1c2ccccc2c2cc(/C=N/NC(=O)c3cc(O)cc(O)c3)ccc21	none
C[C@@H]1CN([C@H](C)CO)C(=O)Cc2cc(NS(=O)(=O)c3ccccc3)ccc2O[C@H]1CN(C)Cc1ccccc1	none
